Experimental data of several laboratories.
Compare with care: the assays were run in different laboratories. Values after ≈ are worked out from the molar mass of the structure shown.

Compound	target or system	assay	setting	measurement	result
O=C(Nc1ccc(F)cc1)c1ccc(COC(Cn2ccnc2)c2ccc(Cl)cc2Cl)cc1 (stereo not shown)	Nakaseomyces glabratus	microbial growth, broth dilution	–	MIC80	0.25 µg/mL (≈ 0.516 µM)
COc1cc(C2=CCCCc3c2ccc(OC)c3OC(C)c2ccc([N+](=O)[O-])s2)cc(OC)c1OC (stereo not shown)	–	tubulin polymerisation, inhibitor	20 min	IC50	> 20 µM
OC(Cn1cncn1)(Cn1cncn1)c1ccc(F)cc1F	Nakaseomyces glabratus	microbial growth, broth dilution	–	MIC80	8 µg/mL (≈ 26.1 µM)
Cc1n[nH]c2ccc3nc(-c4ccc(C(=O)NCCN(C)C)cc4F)c4c(c3c12)CCCC4	HCC827	cell growth or viability	72 h	GI50	0.611 µM
COc1cc(C2=CCCc3c2ccc(OC)c3OCc2ccc([N+](=O)[O-])s2)cc(OC)c1OC	–	tubulin polymerisation, inhibitor	20 min	IC50	> 20 µM
CCCCn1cnc2ccc(-c3ccc(NC(=O)NC(C)(C)C)nc3)cc2c1=O	HCC827	cell growth or viability, CCK-8	72 h	IC50	3.97 µM
Cc1n[nH]c2ccc3nc(-c4ccc(C(=O)NCCN(C)C)cc4)c4c(c3c12)CCCC4	HCC827	cell growth or viability	72 h	GI50	4.07 µM
O=C(Nc1ccc(C(F)(F)F)cc1)c1ccc(COC(Cn2ccnc2)c2ccc(Cl)cc2Cl)cc1 (stereo not shown)	Nakaseomyces glabratus	microbial growth, broth dilution	–	MIC80	0.125 µg/mL (≈ 0.234 µM)
Cc1n[nH]c2ccc3nc(-c4ccc(C(=O)NCCN(C)C)cc4F)c4c(c3c12)CCCCC4	HCC827	cell growth or viability	72 h	GI50	4.87 µM
O=C(Nc1ccccc1)c1ccc(COC(Cn2ccnc2)c2ccc(Cl)cc2Cl)cc1 (stereo not shown)	Nakaseomyces glabratus	microbial growth, broth dilution	–	MIC80	0.25 µg/mL (≈ 0.536 µM)
CN(C)CCNC(=O)c1ccc(-c2nc3ccc4[nH]ncc4c3c3c2CCCC3)c(F)c1	HCC827	cell growth or viability	72 h	GI50	1.01 µM
COc1cc(C2=CCCc3c2ccc(OC)c3OC(C)c2cnc([N+](=O)[O-])n2C)cc(OC)c1OC (stereo not shown)	–	tubulin polymerisation, inhibitor	20 min	IC50	> 20 µM
Cc1nc(Nc2ncc(C(=O)Nc3c(C)cccc3Cl)s2)cc(N2CC[C@H](O)C2)n1	OCI-LY19	cell growth or viability, ATP luminescence	10 µM, 72 h	inhibition	9%
